Results pooled from the literature.
Compare with care: the assays were run in different laboratories.
Target: Receptor-interacting serine/threonine-protein kinase 2 (RIPK2, Homo sapiens, UniProt O43353)

`Oc1cccc(-c2nc(N3CCOCC3)c3oc4ncccc4c3n2)c1` gave a remaining activity of 72% (enzyme activity, inhibitor; 10 µM).
The remaining binding of `NS(=O)(=O)c1cc(NC(=O)C2(c3ccccc3Cl)CC2)ccc1Oc1cccc(Cl)c1` is reported as 93% (cell-free assay, competition with immobilised ligand; 1 µM).
For `F[C@@H]1CCN(c2nccc(-c3cnn4ncccc34)n2)C1`, the remaining binding was 100% (binding; 1 µM).
With `Nc1ncnc2occ(-c3ccc(NC(=O)Nc4cc(C(F)(F)F)ccc4F)cc3)c12` the remaining signal was 4.2% (cell-free assay, inhibitor; 20 µM).
For `Cn1c(=O)n(-c2ccc(C(C)(C)C#N)cc2)c2c3cc(-c4cnc5ccccc5c4)ccc3ncc21`, the remaining activity was 28% (enzyme activity, inhibitor; 10 µM).
For `COc1ccc2c(c1)O[C@H](c1ccc(OC)c(OC)c1)C[C@@H]2NC(=O)C1(c2ccc3c(c2)OC(F)(F)O3)CC1`, the remaining binding was 100% (cell-free assay, competition with immobilised ligand; 1 µM).
With `CNCc1ccc(-c2cc(-c3nc(-c4ccc(S(=O)(=O)C(C)C)cc4)cnc3N)on2)cc1` the inhibition was 6% (enzyme activity, inhibitor; 0.4 µM).
The remaining binding of `CN1CCN(c2cnc3c(C4CCN(C(=O)c5ccc(OC(F)(F)F)cc5N)CC4)ncnc3c2)CC1` is reported as 100% (cell-free assay, competition with immobilised ligand; 1 µM).
The remaining activity of `CC(C)(O)[C@H]1CC[C@H](Nc2ccc3ncc(-c4cccc(C(F)(F)F)c4)n3n2)CC1` is reported as 28.1% (enzyme activity, inhibitor; 1 µM).
With `CC(C)(C)c1nc(-c2cccc(NS(=O)(=O)c3c(F)cccc3F)c2F)c(-c2ccnc(N)n2)s1` the remaining activity was 5% (enzyme activity, inhibitor, radiometric; 1 µM).
With `Cc1cc(NC(=O)c2cccc3cc(-c4cccc5[nH]nc(N)c45)ccc23)ccc1F` the activity vs control was 110% (enzyme activity, inhibitor; 0.1 µM).
With `COc1cc(Nc2cnc(C#N)c(O[C@H](C)CN(C)C)n2)ncc1-c1cnn(C)c1` the remaining activity was 97% (enzyme activity, inhibitor, radiometric; 1 µM).
`Cc1nccc(COC(=O)N2C[C@@H]3[C@@H](CNC(=O)c4ccc5[nH]nnc5c4)[C@@H]3C2)n1` gave a remaining binding of 100% (cell-free assay, competition with immobilised ligand; 1 µM).
The inhibition of `Cn1cnc(Br)c1C1=CN(c2ncnc3[nH]cnc23)CCS1` is reported as 16.6% (enzyme activity, inhibitor, radiometric; 50 nM).
`CCCS(=O)(=O)Nc1ccc(F)c(C(=O)c2c[nH]c3ncc(-c4ccc(Cl)cc4)cc23)c1F` has an inhibition of less than 10% (enzyme activity, inhibitor; 1 µM).
`CCS(=O)(=O)c1cc2cc(C[C@@](O)(CC(C)(C)c3ccc(F)cc3C(N)=O)C(F)(F)F)[nH]c2cn1` has a remaining binding of 100% (cell-free assay, competition with immobilised ligand; 1 µM).
For `FC(F)(F)Oc1cccc(-c2cnc3ccc(-c4ccncc4)nn23)c1`, the activity vs control was 22% (enzyme activity, inhibitor, radiometric; 5 µM).
`N#CCCc1ccc2c(c1)-c1[nH]c3ccc([N+](=O)[O-])cc3c1CC(=O)N2` has a remaining signal of 21.5% (cell-free assay; 0.5 µM).
The remaining binding of `CC(=O)N1CCC(c2ccc(C(=O)NC(=N)N)cc2C(F)(F)F)CC1` is reported as 100% (cell-free assay, competition with immobilised ligand; 1 µM).
The remaining activity of `Cc1ccc(Nc2nccc(N(C)c3ccc4c(C)n(C)nc4c3)n2)cc1S(N)(=O)=O` is reported as 68.2% (enzyme activity, inhibitor; 0.5 µM).
`O=C(Nc1cnn(-c2csc(C(=O)NC3COC3)c2)c1)Nc1c(F)cccc1Cl` gave a remaining activity of 80.2% (enzyme activity, inhibitor; 5 µM).
With `CCN(CC)c1ccc(C2=NNC(=O)CC2C)cc1[N+](=O)[O-]` (centres unmarked) the remaining activity was 91% (enzyme activity, inhibitor; 10 µM).
`CCCOc1ccc(OC)c(F)c1C(=O)c1ccc(C(=O)N[C@@H]2CNC[C@H]2NC(=O)c2ccc3[nH]ncc3c2)cc1` gave a remaining activity of 91% (enzyme activity, inhibitor; 10 µM).
The remaining signal of `COc1cc2ncnc(Nc3ccc(Oc4ccccc4)cc3)c2cc1OC` is reported as 55.5% (cell-free assay; 0.5 µM).
With `CCN(CC)CCNC(=O)c1c(C)[nH]c(/C=C2\C(=O)Nc3ccc(F)cc32)c1C` the inhibition was -10% (enzyme activity, inhibitor; 0.3 µM).
The remaining binding of `CC(=O)c1c(NS(C)(=O)=O)c2cc(-c3ccc(Cl)cc3)c(-c3ccc(Cl)cc3Cl)nc2n(C)c1=O` is reported as 96% (cell-free assay, competition with immobilised ligand; 1 µM).
`Cc1sc(C(=O)NC2COC2)cc1-n1cc(NC(=O)Nc2c(F)cccc2Cl)cn1` gave a remaining activity of 89.3% (enzyme activity, inhibitor; 10 µM).
`CCc1ccccc1C(=O)Nc1n[nH]c2c(C)c(F)c(C3C(C#N)=C(C)N(C)C(C)=C3C#N)cc12` gave a remaining binding of 100% (cell-free assay, competition with immobilised ligand; 1 µM).
`O=C1Nc2ccc(Cl)cc2C1=Cc1cc(Cl)c(O)c(Cl)c1` has a remaining signal of 50.2% (cell-free assay; 0.5 µM).
